Screens: PubChem, Sanford-Burnham Center for Chemical Genomics
Compounds with a hit are over-represented: about 1.9% of the library has one in this group of screens.
CCR6 antagonist – blocks CCL20-driven beta-arrestin recruitment at human CCR6. P51684. CHO-K1 CCR6 PathHunter beta-arrestin, luminescence, CCL20-stimulated. inhibition, % at 20 µM. 0.49% of 340,000 active;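 active = compounds whose inhibition of the agonist-driven luminescence signal at 20 µM reaches about 50%, limit read from the data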;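 note: cells stimulated with CCL20 at 14 nM final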
APJ antag – antagonists of human APJ apelin receptor | 0.32% of 330,000 active | CHO-K1 APJ beta-arrestin complementation, luminescence | inhibition, % at 20 µM;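 active = inhibition above about 40% at 20 µM, limit read from the data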;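 note: cells challenged with 10 nM apelin-13 agonist together with compound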
H9c2 TAG inh – reduces triacylglycerol accumulation in H9c2 cells | inhibition, % at 12.5 µM | Nile Red lipid (TAG) fluorescence; cells loaded with 200 µM oleic acid | AID 651582 | 0.66% of 230,000 active;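 active = pattern-corrected inhibition of lipid staining of at least 50% with the nuclear-stain viability signal not falling by more than 50%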
EBI2 block – blocks human EBI2 receptor beta-arrestin signaling | P32249 | EBI2 beta-arrestin recruitment, luminescence, 7a,25-OHC stimulated | inhibition, % at 5 µM | 0.81% of 360,000 active | AID 651636; in the data active = inhibition above about 38%;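 note: enzyme fragment complementation signal reports receptor beta-arrestin coupling in cells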
APJ ag – activates the human apelin receptor APJ; P35414; CHO-K1 APJ PathHunter beta-arrestin, luminescence; 0% DMSO wells, 100% apelin; activation, % at 20 µM; 0.11% of 330,000 active; AID 2520;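 active = activation more than six SD over the plate average, tested at 20 µM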
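Assay system: CHO-K1 cells stably expressing ProLink-tagged human APJ and arrestin–beta-gal acceptor. Compound dosing: 20 µM single point, 1% DMSO. Times: 16-18 h seeding, 90 min dark compound exposure, 60 min detection. Detection: beta-gal luminescence. Evaluation: APJ–arrestin association signal. Controls: negative DMSO alone, positive Apelin-13 at 10 nM.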
CXCR6 block – CXCR6 (human) receptor inhibition; CHO-K1 PathHunter CXCR6 beta-arrestin, luminescence; AID 602244; 0.36% of 360,000 active; inhibition, % at 20 µM; in the data active = inhibition above about 34%, passing the limit was not always enough;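 note: antagonist mode with CXCL16 agonist at 10 nM final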
Target sequence (O00574 whole entry, looked up): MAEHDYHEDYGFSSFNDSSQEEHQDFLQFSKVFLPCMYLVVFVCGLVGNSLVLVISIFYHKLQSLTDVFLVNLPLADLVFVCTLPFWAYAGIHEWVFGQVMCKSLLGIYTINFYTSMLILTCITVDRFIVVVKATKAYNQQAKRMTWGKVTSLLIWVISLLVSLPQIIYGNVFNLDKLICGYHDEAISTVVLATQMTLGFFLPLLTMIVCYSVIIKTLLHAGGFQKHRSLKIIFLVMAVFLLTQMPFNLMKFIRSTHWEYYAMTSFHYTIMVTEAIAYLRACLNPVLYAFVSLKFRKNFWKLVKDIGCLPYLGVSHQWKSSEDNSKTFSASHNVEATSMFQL
Numbers stand for hits.

Results for COc1ccc(NC(=O)COC(=O)c2cc([N+](=O)[O-])ccc2N2CCOCC2)cc1 ?
CCR6 antagonist: 113; APJ antag: inactive; H9c2 TAG inh: inactive; EBI2 block: inactive; APJ ag: inactive; CXCR6 block: inactive

Results for COc1cc(CN(C)C)cc(C=O)c1O ?
CCR6 antagonist: inactive; APJ antag: inactive; H9c2 TAG inh: inactive; EBI2 block: inactive; APJ ag: inactive; CXCR6 block: inactive

How did CCCCN1C(=O)C(=Nc2cccc3cnccc23)c2ccccc21 do in these assays?
CCR6 antagonist: 57; APJ antag: inactive; H9c2 TAG inh: inactive; EBI2 block: inactive; APJ ag: inactive; CXCR6 block: inactive

What do the screens show for `CCCS(=O)(=O)NC(=O)C1(C)CCN(C(=O)C2(c3ccc(Cl)cc3)CCCC2)C1` (centres undefined)?
H9c2 TAG inh: inactive; EBI2 block: inactive; CXCR6 block: inactive

Results for CCOc1cc(/C=N/Nc2cc(C)nc(-n3nc(C)cc3C)n2)ccc1O ?
CCR6 antagonist: 116.4; APJ antag: 106.2; H9c2 TAG inh: 67.6; EBI2 block: 97.5; APJ ag: inactive; CXCR6 block: 110.1

Results for COc1cc([N+](=O)[O-])cc(/C=N/NC(=O)C(C)Nc2ccccc2C)c1O (centres undefined) ?
CCR6 antagonist: inactive; APJ antag: inactive; EBI2 block: 69; APJ ag: inactive; CXCR6 block: inactive

Results for O=C(CCN1C(=O)/C(=C/c2ccccc2Cl)SC1=S)NNC(=O)c1cccnc1 ?
CCR6 antagonist: inactive; APJ antag: inactive; H9c2 TAG inh: inactive; EBI2 block: inactive; APJ ag: inactive; CXCR6 block: inactive

How did Cc1ccc(Nc2nc(N)nc(-c3oc4ccccc4c3C)n2)cc1 do in these assays?
CCR6 antagonist: inactive; APJ antag: inactive; H9c2 TAG inh: 58; EBI2 block: inactive; APJ ag: inactive; CXCR6 block: inactive

How did COc1ccc(-c2sc3cc4c(cc3c2-c2ccc(OCCN3CCOCC3)cc2)OCO4)cc1 do in these assays?
CCR6 antagonist: inactive; APJ antag: inactive; H9c2 TAG inh: inactive; EBI2 block: inactive; APJ ag: inactive; CXCR6 block: inactive

How did CC(=O)c1ccc(N=Cc2c(O)n(-c3cc(Cl)ccc3N3CCOCC3)c(=O)c3ccccc23)cc1 do in these assays?
CCR6 antagonist: inactive; APJ antag: inactive; H9c2 TAG inh: 52.3; EBI2 block: inactive; APJ ag: inactive; CXCR6 block: inactive

What do the screens show for `CC(Oc1ccc(Br)cc1)C(=O)NCCCN1CCCC1=O` (centres undefined)?
CCR6 antagonist: inactive; APJ antag: inactive; H9c2 TAG inh: inactive; EBI2 block: inactive; APJ ag: inactive; CXCR6 block: inactive

Results for CC(=O)N1N=C(c2ccccc2)CC1c1cccc([N+](=O)[O-])c1 (centres undefined) ?
CCR6 antagonist: inactive; APJ antag: inactive; H9c2 TAG inh: inactive; EBI2 block: inactive; APJ ag: inactive; CXCR6 block: inactive

What do the screens show for `CC(C)(C)N(Cc1ccccc1)C(=O)CSc1nnc(CNc2ccc(F)cc2)o1`?
CCR6 antagonist: inactive; APJ antag: inactive; EBI2 block: 46.9; APJ ag: inactive; CXCR6 block: inactive

How did COc1ccc(OC)c(C(=O)c2ccc(C(=O)Nc3ccccc3)cc2)c1 do in these assays?
CCR6 antagonist: inactive; APJ antag: inactive; EBI2 block: inactive; APJ ag: inactive; CXCR6 block: inactive

Results for Oc1ccc(C[C@H]2CNC(=S)N2CC2CCCN2C[C@H](Cc2ccc(O)cc2)N2C[C@H](Cc3ccccc3)N(CC3CCCCC3)C2=S)cc1 (some centres undefined) ?
CCR6 antagonist: inactive; H9c2 TAG inh: inactive; EBI2 block: inactive; CXCR6 block: inactive

Results for COc1ccccc1N1CCN(C(=O)c2cc(=O)c3ccc(C)cc3o2)CC1 ?
CCR6 antagonist: inactive; APJ antag: inactive; EBI2 block: inactive; APJ ag: inactive; CXCR6 block: inactive

How did COc1ccc2c(c1)c1ncn(CCN3CCCC3)c(=O)c1n2C do in these assays?
CCR6 antagonist: inactive; APJ antag: inactive; EBI2 block: inactive; APJ ag: inactive; CXCR6 block: inactive

What do the screens show for `O=C(NCc1cccnc1)/C(=C/c1ccc(-c2ccc(Cl)cc2)o1)S(=O)(=O)c1ccccc1`?
CCR6 antagonist: inactive; APJ antag: inactive; EBI2 block: 54; APJ ag: inactive; CXCR6 block: inactive

Results for COc1cc(/C=N/NC(=S)NC2CC3CC2C2C=CCC32)ccc1O (centres undefined) ?
CCR6 antagonist: inactive; APJ antag: inactive; H9c2 TAG inh: inactive; EBI2 block: 45; APJ ag: inactive; CXCR6 block: inactive

Results for Oc1c(C(Nc2cccc(C(F)(F)F)c2)c2ccncc2)ccc2cccnc12 (centres undefined) ?
CCR6 antagonist: inactive; APJ antag: inactive; H9c2 TAG inh: inactive; EBI2 block: inactive; APJ ag: inactive; CXCR6 block: inactive

What do the screens show for `CCOC(=O)SC1=N/C(=C\c2ccc(N(C)C)cc2)C(=O)S1`?
CCR6 antagonist: 51; APJ antag: inactive; EBI2 block: inactive; APJ ag: inactive; CXCR6 block: inactive

Results for CCN1C/C(=C\c2cccc([N+](=O)[O-])c2)C(=O)/C(=C/c2cccc([N+](=O)[O-])c2)C1 ?
CCR6 antagonist: 73; EBI2 block: inactive; CXCR6 block: inactive

What do the screens show for `O=C(NCC(c1cccs1)N1CCOCC1)c1ccc(OCc2ccccc2)cc1` (centres undefined)?
CCR6 antagonist: inactive; APJ antag: inactive; H9c2 TAG inh: inactive; EBI2 block: inactive; APJ ag: inactive; CXCR6 block: inactive

How did COc1cccc2sc(Nc3nc(-c4ccncc4)cs3)nc12 do in these assays?
CCR6 antagonist: inactive; APJ antag: inactive; H9c2 TAG inh: 57; EBI2 block: 73; APJ ag: inactive; CXCR6 block: inactive

What do the screens show for `COc1ccc(N2C(=O)C(Cl)=C(Oc3cccc(OC)c3)C2=O)cc1`?
CCR6 antagonist: 97; APJ antag: inactive; EBI2 block: inactive; APJ ag: inactive; CXCR6 block: inactive

What do the screens show for `O=C1C=CC(=O)c2c(O)c(N3CCN(CCO)CC3)c(Cl)c(O)c21`?
CCR6 antagonist: 101.5; H9c2 TAG inh: 100.2; EBI2 block: inactive; CXCR6 block: 66.4

Results for COc1ccccc1CNC(=O)COC(=O)CCN1C(=O)C2CC=CCC2C1=O (centres undefined) ?
H9c2 TAG inh: inactive; EBI2 block: inactive; CXCR6 block: inactive

What do the screens show for `CCSc1nnc(NC(=O)CN2C(=O)NC3(CCCC3)C2=O)s1`?
CCR6 antagonist: inactive; APJ antag: inactive; H9c2 TAG inh: inactive; EBI2 block: inactive; APJ ag: inactive; CXCR6 block: inactive

Results for CC1=NN(c2ccc(C(=O)O)cc2)C(=O)/C1=C/c1ccc(-c2ccccc2F)o1 ?
APJ antag: inactive; EBI2 block: inactive; APJ ag: inactive; CXCR6 block: inactive
